Assay results from article PMC10759213 (RSC Advances, 2024).
Read-outs that look alike come from different tables or passages of the source.

How the values were obtained:
[1] = DPPH radical scavenging antioxidant assay; conditions: for Antioxidant activity % Inhibition ± SD: DPPH 300 μM, 37 °C, 30 minutes; for Antioxidant activity EC50: concentration required to scavenge 50% of DPPH; for Antioxidant activity (in words): DPPH
Outline: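 Test sample mixed with ethanolic DPPH radical solution (300 μM before mixing), incubated at 37 °C for 30 min, and absorbance read at 515 nm. Percent radical inhibition was calculated against a DMSO negative control, with ascorbic acid as the standard. EC50 is the sample concentration (μg ml−1) needed to scavenge 50% of DPPH.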

[2] = molecular target: urease (Canavalia ensiformis, UniProt P07374); assay: In vitro urease inhibition assay; format: biochemical
urease, sequence (P07374 whole entry, looked up): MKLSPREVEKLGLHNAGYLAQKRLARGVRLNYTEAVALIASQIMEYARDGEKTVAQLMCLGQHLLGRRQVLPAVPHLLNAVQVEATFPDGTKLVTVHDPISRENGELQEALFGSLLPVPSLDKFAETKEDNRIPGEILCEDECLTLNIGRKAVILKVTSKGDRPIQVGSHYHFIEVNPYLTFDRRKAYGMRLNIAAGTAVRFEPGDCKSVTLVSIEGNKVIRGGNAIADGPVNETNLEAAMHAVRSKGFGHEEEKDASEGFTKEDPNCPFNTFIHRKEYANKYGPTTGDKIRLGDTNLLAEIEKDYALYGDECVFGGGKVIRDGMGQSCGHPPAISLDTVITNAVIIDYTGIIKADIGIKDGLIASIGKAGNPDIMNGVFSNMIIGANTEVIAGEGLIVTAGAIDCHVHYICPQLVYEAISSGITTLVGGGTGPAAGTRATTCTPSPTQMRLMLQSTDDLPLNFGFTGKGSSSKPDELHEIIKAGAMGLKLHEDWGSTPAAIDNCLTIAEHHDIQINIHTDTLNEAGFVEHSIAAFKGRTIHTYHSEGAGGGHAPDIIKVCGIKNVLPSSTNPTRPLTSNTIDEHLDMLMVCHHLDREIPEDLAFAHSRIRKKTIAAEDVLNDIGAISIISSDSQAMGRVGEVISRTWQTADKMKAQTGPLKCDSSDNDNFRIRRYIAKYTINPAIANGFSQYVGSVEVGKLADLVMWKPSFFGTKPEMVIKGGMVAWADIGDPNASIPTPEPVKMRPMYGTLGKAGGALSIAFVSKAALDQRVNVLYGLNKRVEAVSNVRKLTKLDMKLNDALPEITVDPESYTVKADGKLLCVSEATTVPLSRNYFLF

SMILES	Antioxidant activity % Inhibition ± SD [1]	Antioxidant activity EC50 [1]	IC50 [2]	IC50 ([2]; read-out: Urease inhibition IC50 ± SD, indophenol method, 15 min at 30 °C, pH 8.2, triplicate)	Antioxidant activity (in words) [1]
O=C1O[C@H]([C@@H](O)CO)C(O)=C1O [Ascorbic acid, reference compound]	80%	8.3 µg/mL	–	–	–
CCOc1ccc(-c2nc3cc4ccccc4cc3[nH]2)cc1OC [Compound 2, 2-(4-Ethoxy-3-methoxyphenyl)-1H-naphtho[2,3-d]imidazole]	43 ± 0.01%	–	73.5 ± 0.65 µM	–	–
Oc1ccc(-c2nc3cc4ccccc4cc3[nH]2)c(O)c1O [Compound 10, 4-(1H-Naphtho[2,3-d]imidazol-2-yl)benzene-1,2,3-triol]	57.9 ± 0.02%	100 µg/mL	–	–	–
c1ccc(-c2nc3cc4ccccc4cc3[nH]2)cc1 [Compound 12, 2-Phenyl-1H-naphtho[2,3-d]imidazole]	43 ± 0.01%	–	–	–	–
c1csc(-c2nc3cc4ccccc4cc3[nH]2)c1 [Compound 8, 2-(Thiophen-2-yl)-1H-naphtho[2,3-d]imidazole]	32 ± 0.01%	–	86.4 ± 0.78 µM	–	–
CCOc1cc(-c2nc3cc4ccccc4cc3[nH]2)ccc1OC [Compound 7, 2-(3-Ethoxy-4-methoxyphenyl)-1H-naphtho[2,3-d]imidazole]	57.8 ± 0.01%	100 µg/mL	–	–	–
CC(=O)NO [Acetohydroxamic acid, reference compound]	–	–	–	37 µM	–
Fc1cc(Br)ccc1-c1nc2cc3ccccc3cc2[nH]1 [Compound 14, 2-(4-Bromo-2-fluorophenyl)-1H-naphtho[2,3-d]imidazole]	23 ± 0.01%	–	–	–	–
COc1ccc(-c2nc3cc4ccccc4cc3[nH]2)cc1O [Compound 6, 2-Methoxy-5-(1H-naphtho[2,3-d]imidazol-2-yl) phenol]	71 ± 0.01%	37.5 µg/mL	–	–	excellent antioxidant activity
COc1ccc(Br)c(-c2nc3cc4ccccc4cc3[nH]2)c1O [Compound 11, 3-Bromo-6-methoxy-2-(1H-naphtho[2,3-d]imidazol-2-yl)phenol]	71.1 ± 0.01%	37.5 µg/mL	42.4 ± 0.65 µM	–	excellent antioxidant activity
c1ccc2cc3[nH]c(-c4c[nH]c5ccccc45)nc3cc2c1 [Compound 1, 2-(1H-Indol-3-yl)-1H-naphtho[2,3-d]imidazole]	71.1 ± 0.01%	37.5 µg/mL	92.3 ± 0.2 µM	–	excellent antioxidant activity
COc1ccc(-c2nc3cc4ccccc4cc3[nH]2)cc1OC [Compound 9, 2-(3,4-Dimethoxyphenyl)-1H-naphtho[2,3-d]imidazole]	57.8 ± 0.02%	100 µg/mL	67.14 ± 0.67 µM	–	–
COc1cc(-c2nc3cc4ccccc4cc3[nH]2)ccc1OC(C)=O [Compound 3, 2-Methoxy-4-(1H-naphtho[2,3-d]imidazol-2-yl)phenyl acetate]	67.4 ± 0.01%	75 µg/mL	56.3 ± 0.78 µM	–	excellent antioxidant activity
Oc1ccc(Cl)cc1-c1nc2cc3ccccc3cc2[nH]1 [Compound 4, 4-Chloro-2-(1H-naphtho[2,3-d]imidazol-2yl)phenol]	29 ± 0.01%	–	34.2 ± 0.72 µM	–	–
COc1cc(-c2nc3cc4ccccc4cc3[nH]2)c(OC)cc1Br [Compound 13, 2-(4-Bromo-2,5-dimethoxyphenyl)-1H-naphtho[2,3-d]imidazole]	57.7 ± 0.01%	100 µg/mL	–	–	–
COc1cc(-c2nc3cc4ccccc4cc3[nH]2)cc(OC)c1O [Compound 5, 2,6-Dimethoxy-4-(1H-naphtho[2,3-d]imidazol-2-yl)phenol]	12 ± 0.01%	–	–	–	–
Brc1cccc(-c2nc3cc4ccccc4cc3[nH]2)c1 [Compound 15, 2-(3-Bromophenyl)-1H-naphtho[2,3-d]imidazole]	69.3 ± 0.01%	75 µg/mL	–	–	excellent antioxidant activity
